In ChEMBL document CHEMBL1153925, “Synthesis, characterization and biological activity of ring-substituted 6-benzylamino-9-tetrahydropyran-2-yl and 9-tetrahydrofuran-2-ylpurine derivatives” (Bioorg Med Chem, 2009):

What was measured:
BJ = test: Cytotoxicity against human BJ cells after 72 hrs by MTT assay; format: ADME, cell-based
MCF7 = test: Cytotoxicity against human MCF7 cells after 72 hrs by Calcein AM assay; format: ADME, cell-based; conditions: MCF7, 72 h
Nicotiana tabacum [1] = test: Cytokinin activity in tobacco callus assessed as stimulation of callus growth at 100 uM relative to 6-benzylaminopurine; format: functional
How it was run: (§1)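 Compounds dissolved in DMSO, diluted with water to 5 × 10^-2 M stock, then diluted in medium to 10^-8 to 10^-4 M. Final DMSO ≤0.2%; solvent control 0.2% DMSO. Readout was cytokinin-dependent tobacco callus growth. Activity is expressed relative to 10^-6 M BAP (=100%) at each compound's optimal concentration. Five replicates per concentration; whole test run at least twice.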

K562 = test: Cytotoxicity against human K562 cells after 72 hrs by Calcein AM assay; format: ADME, cell-based; conditions: K562, 72 h
Amaranthus = test: Cytokinin activity in cotyledons assessed as dark induction of betacyanin synthesis at 100 uM relative to 6-benzylaminopurine; format: functional
Nicotiana tabacum [2] = test: Cytokinin activity in tobacco callus assessed as stimulation of callus growth at 10 uM relative to 6-benzylaminopurine; format: functional; how it was run: as §1
Triticum aestivum = test: Cytokinin activity in wheat leaf assessed as stimulation of retention of chlorophyll in excised leaves at 0.1 mM relative to 6-benzylaminopurine; format: functional
Nicotiana tabacum [3] = test: Cytokinin activity in tobacco callus assessed as stimulation of callus growth at 1 uM relative to 6-benzylaminopurine; format: functional

Row | Compound | IC50 (BJ) [µM] | IC50 (MCF7) [µM] | Activity (Nicotiana tabacum [1]) [%] | IC50 (K562) [µM] | Activity (Amaranthus) [%] | Activity (Nicotiana tabacum [2]) [%] | Activity (Triticum aestivum) [%] | Activity (Nicotiana tabacum [3]) [%]
1 | Oc1cccc(CNc2ncnc3c2ncn3C2CCCCO2)c1O (stereo not drawn) | 63.3 | > 100 | 3.2 | 92 | 8 |  |  | 
2 | Oc1cc(O)cc(CNc2ncnc3c2ncn3C2CCCCO2)c1 (stereo not drawn) | > 100 | > 100 |  | > 100 | 33 | 36 | 15 | 
3 | COc1cc(CNc2ncnc3c2ncn3C2CCCCO2)cc(OC)c1OC (stereo not drawn) | > 100 | > 100 | 17 | > 100 | 19 |  | 7 | 
4 | c1ccc(CNc2ncnc3c2ncn3C2CCCO2)cc1 (stereo not drawn) | > 100 | > 100 |  | > 100 | 109 |  | 107 | 95
5 | Oc1ccc(CNc2ncnc3c2ncn3C2CCCO2)cc1 (stereo not drawn) | > 100 | > 100 |  | > 100 | 10 | 19 | 8 | 
6 | COc1ccccc1CNc1ncnc2c1ncn2C1CCCO1 (stereo not drawn) | > 100 | > 100 |  | > 100 | 107 | 91 | 72 | 
7 | COc1cccc(CNc2ncnc3c2ncn3C2CCCO2)c1 (stereo not drawn) | > 100 | > 100 |  | > 100 | 123 |  | 82 | 96
8 | COc1ccc(CNc2ncnc3c2ncn3C2CCCO2)cc1 (stereo not drawn) | > 100 | > 100 |  | > 100 | 25 |  | 16 | 7
9 | COc1ccc(CNc2ncnc3c2ncn3C2CCCO2)cc1OC (stereo not drawn) | > 100 | > 100 |  | > 100 | 5 |  | 7 | 3
10 | COc1cc(CNc2ncnc3c2ncn3C2CCCCO2)ccc1O (stereo not drawn) | > 100 | > 100 | 8.7 | > 100 | 26 |  | 7 | 
11 | COc1cc(OC)c(CNc2ncnc3c2ncn3C2CCCCO2)c(OC)c1 (stereo not drawn) | > 50 | > 50 | 2 | > 50 | 14 |  | 3 | 
12 | COc1ccc(CNc2ncnc3c2ncn3C2CCCCO2)cc1OC (stereo not drawn) | > 100 | > 100 |  | > 100 | 8 |  | 8 | 
13 | COc1ccc(CNc2ncnc3c2ncn3C2CCCCO2)c(OC)c1OC (stereo not drawn) | > 37.5 | > 37.5 |  | > 37.5 | 4 |  | 7 | 
14 | Oc1ccccc1CNc1ncnc2c1ncn2C1CCCO1 (stereo not drawn) | > 100 | > 100 | 58 | > 100 | 41 |  | 25 | 
15 | Oc1ccccc1CNc1ncnc2c1ncn2C1CCCCO1 (stereo not drawn) | > 100 | > 100 |  | > 100 | 46 | 37 | 31 | 
16 | COc1ccc(CNc2ncnc3c2ncn3C2CCCCO2)cc1 (stereo not drawn) | > 100 | > 100 |  | > 100 | 18 |  |  | 10
17 | COc1ccc(CNc2ncnc3c2ncn3C2CCCO2)c(OC)c1 (stereo not drawn) | > 100 | > 100 |  | > 100 | 14 |  | 18 | 3
